Measured values published in ChEMBL document CHEMBL3804807, “Purine analogs as phosphatidylinositol 4-kinase IIIβ inhibitors” (Bioorg Med Chem Lett, 2016).

Key:
[1] = species on record: Homo sapiens; experiment: Inhibition of PI4K3 alpha (unknown origin) at 10 uM by ADP-Glo assay relative to control
Summary of the method: (§1)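 PI4K IIIα and PI4K IIIβ activity read by ADP-Glo assay. Each compound was tested at a single concentration of 10 μM, and residual enzyme activity was expressed relative to control.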

[2] = species on record: Homo sapiens; experiment: Inhibition of PI4K3 beta (unknown origin) assessed as residual activity at 10 uM by ADP-Glo assay relative to control; summary of the method: as §1
[3] = Inhibition of PI4K3 beta (unknown origin) by ADP-Glo assay; parameters: species or system Homo sapiens
[4] = system: Coxsackievirus B3; experiment: Antiviral activity against Human coxsackievirus B3; format: functional, organism-based; conditions: Enterovirus B
[5] = system: Human rhinovirus sp.; experiment: Antiviral activity against Human rhinovirus; format: functional, organism-based
[6] = system: Hepatitis C virus; experiment: Antiviral activity against Hepatitis C virus subtype 1b; format: functional, organism-based, Hepacivirus hominis; conditions: genotype 1b
[7] = Cytotoxicity against human HeLa cells; format: cell-based

SMILES: COc1nc(NCCN2CCOCC2)c2nc(C)n(-c3ccc(OC)c(OC)c3)c2n1
- inhibition [1]: < 50%
- Activity [2]: 15%
- IC50 [3]: 2990 nM
- EC50 [4]: > 50 µM
- EC50 [5]: 16 µM
- EC50 [6]: 6 µM
- CC50 [7]: > 50 µM

SMILES: COc1ccc(-n2c(C)nc3c(NCCN4CCOCC4)nc(-c4ccsc4)nc32)cc1OC
- inhibition [1]: < 50%
- Activity [2]: 46%
- EC50 [5]: > 50 µM
- EC50 [6]: 23 µM
- CC50 [7]: > 50 µM

SMILES: COc1ccc(-n2c(C)nc3c(NCCN4CCOCC4)nc(C)nc32)cc1OC
- inhibition [1]: < 50%
- Activity [2]: 14%
- IC50 [3]: 910 nM
- EC50 [4]: 8 µM
- EC50 [5]: 40 µM
- EC50 [6]: > 44 µM
- CC50 [7]: > 50 µM

SMILES: COc1ccc(-n2c(C)nc3c(NCCN4CCOCC4)nc(-c4cccc(C(=O)N(C)C)c4)nc32)cc1OC
- inhibition [1]: < 50%
- Activity [2]: 16%
- IC50 [3]: 1090 nM
- EC50 [4]: 1.1 µM
- EC50 [5]: 3.3 µM
- EC50 [6]: 3.8 µM
- CC50 [7]: > 50 µM

SMILES: COc1ccc(-n2nnc3c(NCCN4CCOCC4)ncnc32)cc1OC
- inhibition [1]: < 50%
- Activity [2]: 41%
- EC50 [4]: > 50 µM
- EC50 [6]: 32 µM
- CC50 [7]: > 50 µM

SMILES: COc1ccc(-n2c(C)nc3c(NCCN4CCOCC4)nc(-c4ccc(O)cc4)nc32)cc1OC
- inhibition [1]: < 50%
- Activity [2]: 18%
- IC50 [3]: 2370 nM
- EC50 [4]: 1.8 µM
- EC50 [5]: 3 µM
- EC50 [6]: 1.3 µM
- CC50 [7]: > 50 µM

SMILES: COc1ccc(-n2c(OC)nc3c(NCCN4CCOCC4)nc(C)nc32)cc1OC
- inhibition [1]: < 50%
- Activity [2]: 86%
- EC50 [4]: > 50 µM
- EC50 [5]: > 50 µM
- EC50 [6]: > 44 µM
- CC50 [7]: > 50 µM

SMILES: COc1ccc(Cn2c(C)nc3c(NCCN4CCOCC4)nc(C)nc32)cc1OC
- inhibition [1]: < 50%
- Activity [2]: 126%
- EC50 [4]: > 50 µM
- EC50 [5]: > 50 µM
- EC50 [6]: 43 µM
- CC50 [7]: > 50 µM

SMILES: COc1ccc(-n2c(C)nc3c(NCCN4CCOCC4)nc(-c4cccnc4)nc32)cc1OC
- inhibition [1]: < 50%
- Activity [2]: 36%
- EC50 [4]: 14 µM
- EC50 [5]: 3.3 µM
- EC50 [6]: 15 µM
- CC50 [7]: > 50 µM

SMILES: COc1ccc(-n2c(Br)nc3c(NCCN4CCOCC4)nc(C)nc32)cc1OC
- inhibition [1]: < 50%
- Activity [2]: 17%
- IC50 [3]: 5200 nM
- EC50 [4]: 11 µM
- EC50 [5]: 25 µM
- EC50 [6]: 6.7 µM
- CC50 [7]: > 50 µM

SMILES: COc1ccc(-n2c(-c3ccc(CO)cc3)nc3c(NCCN4CCOCC4)nc(C)nc32)cc1OC
- inhibition [1]: < 50%
- Activity [2]: 103%
- EC50 [4]: > 50 µM
- EC50 [5]: > 50 µM
- EC50 [6]: > 44 µM
- CC50 [7]: > 50 µM

SMILES: COc1ccc(-n2c(-c3ccc(O)cc3)nc3c(NCCN4CCOCC4)nc(C)nc32)cc1OC
- inhibition [1]: < 50%
- Activity [2]: 125%
- EC50 [4]: > 50 µM
- EC50 [5]: > 50 µM
- EC50 [6]: > 44 µM
- CC50 [7]: > 50 µM

SMILES: COc1ccc(-n2c(C)nc3c(NCCN4CCOCC4)nc(C#N)nc32)cc1OC
- inhibition [1]: < 50%
- Activity [2]: 24%
- IC50 [3]: 2070 nM
- EC50 [4]: > 50 µM
- EC50 [5]: 31 µM
- EC50 [6]: 14 µM
- CC50 [7]: > 50 µM

SMILES: COc1ccc(-n2c(C)nc3c(NCCN4CCOCC4)nc(C#Cc4ccccc4)nc32)cc1OC
- inhibition [1]: < 50%
- Activity [2]: 58%
- EC50 [4]: 5 µM
- EC50 [5]: 8 µM
- EC50 [6]: 6 µM
- CC50 [7]: 48 µM

SMILES: COc1ccc(-n2c(C)nc3c(NCCN4CCOCC4)nc(I)nc32)cc1OC
- inhibition [1]: < 50%
- Activity [2]: 33%
- EC50 [4]: 9 µM
- EC50 [5]: 16 µM
- EC50 [6]: 10 µM
- CC50 [7]: > 50 µM

SMILES: COc1ccc(-n2c(C)nc3c(NCCN4CCOCC4)nc(-c4cccc(Cl)c4)nc32)cc1OC
- inhibition [1]: < 50%
- Activity [2]: 67%
- EC50 [4]: > 50 µM
- EC50 [5]: 9 µM
- EC50 [6]: 5 µM
- CC50 [7]: > 50 µM

SMILES: COc1ccc(-n2c(C)nc3c(NCCN4CCOCC4)nc(-c4cccc(NC(C)=O)c4)nc32)cc1OC
- inhibition [1]: < 50%
- Activity [2]: 14%
- IC50 [3]: 2140 nM
- EC50 [4]: 1.6 µM
- EC50 [5]: 9.3 µM
- EC50 [6]: 5.9 µM
- CC50 [7]: > 50 µM

SMILES: COc1ccc(-n2c(C3CCCCC3)nc3c(NCCN4CCOCC4)nc(C)nc32)cc1OC
- inhibition [1]: < 50%
- Activity [2]: 79%
- EC50 [4]: > 50 µM
- EC50 [5]: > 50 µM
- EC50 [6]: > 44 µM
- CC50 [7]: > 50 µM

SMILES: COc1ccc(-n2c(C(C)C)nc3c(NCCN4CCOCC4)nc(C)nc32)cc1OC
- inhibition [1]: < 50%
- Activity [2]: 65%
- EC50 [4]: > 50 µM
- EC50 [6]: > 44 µM
- CC50 [7]: > 50 µM

SMILES: C#Cc1nc(NCCN2CCOCC2)c2nc(C)n(-c3ccc(OC)c(OC)c3)c2n1
- inhibition [1]: < 50%
- Activity [2]: 18%
- IC50 [3]: 1910 nM
- EC50 [4]: > 50 µM
- EC50 [5]: 26 µM
- EC50 [6]: 13 µM
- CC50 [7]: > 50 µM

SMILES: COc1ccc(-n2c(C)nc3c(NCCN4CCOCC4)nc(-c4ccc(F)cc4)nc32)cc1OC
- inhibition [1]: < 50%
- Activity [2]: 66%
- EC50 [4]: 27 µM
- EC50 [5]: 3.4 µM
- EC50 [6]: 4.4 µM
- CC50 [7]: > 50 µM

SMILES: COc1ccc(-n2c(C(F)(F)F)nc3c(NCCN4CCOCC4)nc(C)nc32)cc1OC
- inhibition [1]: < 50%
- Activity [2]: 99%
- EC50 [4]: > 50 µM
- EC50 [5]: > 50 µM
- EC50 [6]: > 44 µM
- CC50 [7]: > 50 µM

SMILES: COc1ccc(-n2c(C#Cc3ccccc3)nc3c(NCCN4CCOCC4)nc(C)nc32)cc1OC
- inhibition [1]: < 50%
- Activity [2]: 96%
- EC50 [4]: > 50 µM
- EC50 [5]: > 50 µM
- EC50 [6]: 30 µM
- CC50 [7]: > 50 µM

SMILES: COc1ccc(-n2c(C)nc3c(NCCN4CCOCC4)ncnc32)cc1OC
- inhibition [1]: < 50%
- Activity [2]: 13%
- IC50 [3]: 1610 nM
- EC50 [4]: 5 µM
- EC50 [5]: 28 µM
- EC50 [6]: 19 µM
- CC50 [7]: > 50 µM

SMILES: COc1ccc(-n2c(-c3ccc(C#N)cc3)nc3c(NCCN4CCOCC4)nc(C)nc32)cc1OC
- inhibition [1]: < 50%
- Activity [2]: 97%
- EC50 [4]: > 50 µM
- EC50 [5]: > 50 µM
- EC50 [6]: > 44 µM
- CC50 [7]: > 50 µM

SMILES: COc1ccc(-n2c(C3CC=CCC3)nc3c(NCCN4CCOCC4)nc(C)nc32)cc1OC (centres undefined)
- inhibition [1]: < 50%
- Activity [2]: 75%
- EC50 [4]: > 50 µM
- EC50 [5]: > 50 µM
- EC50 [6]: > 44 µM
- CC50 [7]: > 50 µM

SMILES: COc1ccc(-n2nnc3c(NCCN4CCOCC4)nc(C)nc32)cc1OC
- inhibition [1]: < 50%
- Activity [2]: 31%
- EC50 [4]: 26 µM
- EC50 [6]: 33 µM
- CC50 [7]: > 50 µM

SMILES: COc1ccc(-n2c(-c3ccc(F)cc3)nc3c(NCCN4CCOCC4)nc(C)nc32)cc1OC
- inhibition [1]: < 50%
- Activity [2]: 78%
- EC50 [4]: > 50 µM
- EC50 [5]: > 50 µM
- EC50 [6]: > 44 µM
- CC50 [7]: > 50 µM

SMILES: COc1ccc(-n2c(-c3ccsc3)nc3c(NCCN4CCOCC4)nc(C)nc32)cc1OC
- inhibition [1]: < 50%
- Activity [2]: 94%
- EC50 [4]: > 50 µM
- EC50 [5]: > 50 µM
- EC50 [6]: > 44 µM
- CC50 [7]: > 50 µM

SMILES: COc1ccc(-n2c(I)nc3c(NCCN4CCOCC4)nc(C)nc32)cc1OC
- inhibition [1]: < 50%
- Activity [2]: 38%
- EC50 [4]: 40 µM
- EC50 [5]: > 50 µM
- EC50 [6]: 20 µM
- CC50 [7]: > 50 µM

SMILES: COc1ccc(-n2ccc3c(NCCN4CCOCC4)ncnc32)cc1OC
- inhibition [1]: < 50%
- Activity [2]: 74%
- EC50 [4]: > 50 µM
- EC50 [6]: 22 µM
- CC50 [7]: > 50 µM

SMILES: COc1ccc(-n2c(C)nc3c(NCCN4CCOCC4)nc(N)nc32)cc1OC
- inhibition [1]: < 50%
- Activity [2]: 25%
- IC50 [3]: 1440 nM
- EC50 [4]: 19 µM
- EC50 [5]: 49 µM
- EC50 [6]: 40 µM
- CC50 [7]: > 50 µM

SMILES: COc1ccc(-n2c(-c3ccc(C=O)cc3)nc3c(NCCN4CCOCC4)nc(C)nc32)cc1OC
- inhibition [1]: < 50%
- Activity [2]: 138%
- EC50 [4]: > 50 µM
- EC50 [5]: > 50 µM
- EC50 [6]: > 44 µM
- CC50 [7]: > 50 µM

SMILES: COc1ccc(-n2c(CO)nc3c(NCCN4CCOCC4)nc(C)nc32)cc1OC
- inhibition [1]: < 50%
- Activity [2]: 62%
- EC50 [4]: > 50 µM
- EC50 [6]: > 44 µM
- CC50 [7]: > 50 µM

SMILES: COc1ccc(-n2c(-c3ccc(OCc4ccccc4)cc3)nc3c(NCCN4CCOCC4)nc(C)nc32)cc1OC
- inhibition [1]: < 50%
- Activity [2]: 112%
- EC50 [5]: 9.6 µM
- EC50 [6]: > 44 µM
- CC50 [7]: 26 µM

SMILES: COc1ccc(-n2c(C)nc3c(NCCN4CCOCC4)nc(-c4ccc(C#N)cc4)nc32)cc1OC
- inhibition [1]: < 50%
- Activity [2]: 97%
- EC50 [4]: 9.9 µM
- EC50 [5]: 3 µM
- EC50 [6]: 3.9 µM
- CC50 [7]: > 50 µM

SMILES: COc1ccc(-n2cnc3c(NCCN4CCOCC4)nc(C)nc32)cc1OC
- inhibition [1]: < 50%
- Activity [2]: 26%
- EC50 [4]: 34 µM
- EC50 [6]: 11.5 µM
- CC50 [7]: > 50 µM
